Yeast lifespan up: compounds extending yeast replicative lifespan, primary screen, S. cerevisiae, OD615 | 130,000 tested, 0.68% active | S. cerevisiae growth with nicotinamide; deaD strain in restrictive glucose medium | inhibition of the nicotinamide effect, % at 10 µM;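 active = inhibition above a set limit, placed 3 SD over the median of all compounds, cut at about 26% in these data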
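assay system = DeaD-strain S. cerevisiae | buffer or medium = restrictive glucose medium | reagent = 1.5 mM nicotinamide | compound = 10 µM single point, 0.25% DMSO | incubation = 48 h compound exposure at 30 °C, humidified | signal = OD615 measurement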
Yeast growth inh: growth inhibitors of yeast BB579 in restrictive medium, primary screen, yeast lifespan-shortening project, S. cerevisiae; OD615, 48 h; inhibition, % at 10 µM; 140,000 tested, 0.51% active; AID 804, 2007;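 active = inhibition above a set limit, 3 SD over the mean compound inhibition, cut at about 44% in these data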
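Assay system: S. cerevisiae DeaD strain BB579 yeast. Medium: CSMM-D restrictive synthetic medium containing dextrose (glucose). Times: 4 h cell preincubation, 48 h compound exposure, 30 °C humidified. Signal: OD615 turbidity measurement. Benchmarks: positive control amphotericin B 10 µg/mL.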
PostGolgi yeast: phenotypic screen on post-Golgi transport, primary screen | AID 739, 2007 | post-Golgi transport phenotypic cell assay | inhibition, % at 10 µM | 98,000 tested, 0.9% active;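 also: yeast cells grown in 1536-well plates; yeast grown about 18 h at 30C before absorbance read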
PostGolgi ctrl: growth inhibition of yeast control strain, primary screen, counter-screen for post-Golgi transport modulator project; efflux-deficient yeast background strain, growth absorbance A615, 16 h; inhibition, % at 10 µM; 98,000 tested, 5% active; AID 738, 2007
Hits are given with their value; n = inactive; x = not tested or not shown; ! = repeats disagree. This is one part of a sample in which hits are shown more often than they occur. Rule as the data show it, unless noted: active = inhibition above about 30%; inactive = the rest.

SMILES | Yeast lifespan up | Yeast growth inh | PostGolgi yeast | PostGolgi ctrl
O=[N+]([O-])c1ccc(/C=N/NC(=S)Nc2ccccc2)o1 | n | n | x | x
COc1ccc(C2(O)CCN(CCCCOc3ccccc3)CC2)cc1 | n | n | n | n
CCN1c2cccc3cccc(c23)S1(=O)=O | n | n | n | n
CCOC(=O)c1sc2ncn(C(C)C(=O)OCC)c(=O)c2c1C (centres undefined) | n | n | n | n
COc1ccc(-c2cnc(SCC(=O)Nc3ccc4c(c3)OCO4)n2Cc2ccco2)cc1 | n | n | n | n
CC(C)CNC(=S)NC1CC2CCCC(C1)N2Cc1ccco1 (centres undefined) | n | n | n | 31
CCC(=O)Nc1ccc(-c2nnc(-c3ccccc3)o2)cc1 | n | n | n | 40
O=C(NCc1ccccc1)N(Cc1nc2ccccc2c(=O)[nH]1)C1CCCC1 | n | n | n | n
O=C1CS/C(=N/N=C2C3CC4CC(C3)CC2C4)N1 | n | n | x | x
CC1CCCCC1NC(=O)COC(=O)c1ccccc1NC(=O)c1ccco1 (centres undefined) | n | n | n | n
CC1CN(S(=O)(=O)c2cccc(C(=O)Nc3ccc4c(c3)CCC4)c2)CC(C)O1 (centres undefined) | n | n | x | x
Cc1nc(Nc2ccc(F)cc2)[nH]c(=O)c1CCC(C)C | n | n | n | 31.6
C=C(C)COc1ccc(-c2[nH]ncc2-c2ccc(Br)cc2)c(O)c1 | n | 69 | x | x
Cc1nc(N2CCN(S(=O)(=O)c3cccc4nonc34)CC2)c2c3c(sc2n1)CCCC3 | n | n | n | 58.7
CCOC(=O)c1c(C)[nH]c(C)c1C(=O)CSc1ncccn1 | n | n | n | n
N#Cc1cc2c(nc1SCC(O)CS(=O)(=O)Cc1ccc(Cl)cc1)CCCC2 (centres undefined) | n | n | n | 36
COc1ccc(/C=C/c2nnc(NC(=O)COc3ccc(C)cc3)s2)cc1 | n | n | x | x
CC1CCCCN1Cc1ccc(N)cc1 (centres undefined) | x | n | x | x
COc1ccc(C(=O)NC(=S)NNC(=O)c2cnccn2)cc1OC | n | 90 | x | x
c1ccc(-c2nc(N3CCN(c4ccccc4)CC3)nc(-n3ccnc3)n2)cc1 | n | n | n | 54
O=c1ccccn1Cc1c(F)cccc1Cl | n | n | n | n
COC(=O)c1ccc(Sc2ccccc2NS(=O)(=O)c2ccc(OC)cc2)nc1 | n | n | n | n
COc1ccc(-c2cc(C(=O)N/N=C/c3ccc4c(c3)OCO4)c3ccccc3n2)c(OC)c1 | n | n | 37 | 72
COC(=O)c1sccc1NC(=O)c1csc(C)c1 | n | n | n | n
CC1CCC(C(=O)NC(C(=O)NCc2cccnc2)C(C)C)CC1 (centres undefined) | n | n | n | n
SMILES | Yeast lifespan up | Yeast growth inh | PostGolgi yeast | PostGolgi ctrl
C/C(=N\NC(=O)c1nn(C)c(C)c1Br)c1cccc(NC(=O)c2ccoc2C)c1 | n | n | x | x
O=C1OCCC1Sc1ncnc2sc3c(c12)CCC3 (centres undefined) | n | n | n | n
C=CCc1c(C)nc(SC)nc1Nc1ccc(C(C)=O)cc1 | n | n | n | 31
O=C1c2ccccc2C(=O)C1c1ccc2ccccc2n1 | n | 53.8 | n | n
COc1ccc(-c2nc(-c3cccs3)c(-c3cccs3)[nH]2)cc1O | n | n | n | 31
Cc1ccc2nc(-c3ccc(O)cc3)c(Nc3ccc4c(c3)OCCO4)n2c1 | n | n | n | n
O=c1c2ccccc2nc2c3ccccc3c3nncn3n12 | n | 82.3 | n | n
COC(=O)/C(=C1/Oc2ccc(C(C)(C)C)cc2S1)C(F)(F)F | n | n | x | x
COc1ccc(-c2cc(-c3ccccc3)c(C#N)c(S(C)(=O)=O)n2)cc1 | n | n | n | 51.0
CCOC(=O)c1c(NC(=O)CSC2=NN3CCCC(=O)N=C3S2)sc2c1CCCCC2 | n | n | x | x
C=CCSc1nnc2c(n1)OC(c1c(C)[nH]n(-c3ccccc3)c1=O)Nc1ccccc1-2 (centres undefined) | n | n | n | 40.2
O=C1C(=O)c2c(C(=O)c3ccccc3)coc2-c2ccccc21 | n | 99 | 59 | 45
Nc1ccccc1-c1nnc(SCc2ccccc2Cl)[nH]c1=O | n | n | n | 37.5
CN(CC(=O)Nc1ccc(C#N)cc1)CC(=O)Nc1ccc(N2CCOCC2)cc1 | n | n | x | x
Cc1ccc(-n2[nH]c(C)c(C=Nc3ccc(S(=O)(=O)N4CCOCC4)cc3)c2=O)c(C)c1 | n | n | x | x
Cc1c(C#N)c(N=CN(C)C)c(C(=O)c2ccccc2)n1-c1ccc(Br)cc1 | n | n | n | 43
CCN1C(=O)/C(=C/N(C(C)=O)c2ccccc2)N(c2ccccc2)C1=S | 35.2 | n | n | n
O=C(/C(=C/c1ccccc1)n1cncn1)c1ccc(Cl)cc1Cl | 49 | n | x | x
CC(=O)n1cc(C2C(=O)CCCC2=O)c2ccccc21 | n | n | n | n
C/C(=N\NC(=O)c1cccc(Cl)c1)C1C(=O)c2ccccc2C1=O | 43.2 | n | x | x
COc1ccc(N(CC(=O)O)S(=O)(=O)c2ccc(OC)c(OC)c2)cc1 | 29 | n | n | n
C=CCN(c1ccc(C(=O)N2CCCC2)cc1)S(C)(=O)=O | n | n | n | 38.7
N#C/C(=C/c1ccc(N2CCCCCC2)o1)c1ccc(F)cc1 | n | n | 30 | n
CCN(CC)C(=O)C(=O)N/N=C/c1ccc(C(=O)O)cc1 | n | n | x | x
CCN(CC(O)Cn1c2ccccc2c2ccccc21)S(=O)(=O)c1ccc(F)cc1 (centres undefined) | n | n | n | 50
SMILES | Yeast lifespan up | Yeast growth inh | PostGolgi yeast | PostGolgi ctrl
O=C(CSc1oc(-c2ccco2)nc1S(=O)(=O)c1ccc(Cl)cc1)NCC1CCCO1 (centres undefined) | n | n | 37 | n
Cc1onc(-c2ccccc2)c1C(=O)N1CCCN(C(=O)c2c(-c3ccccc3)noc2C)CC1 | n | n | n | n
Cc1ccc(Nc2nnc(SCC(=O)Nc3cccnc3Cl)s2)cc1C | n | n | x | x
O=C(NNC1=Nc2cccc3cccc1c23)c1ccccc1Br | 38.4 | n | x | x
C=CCN1C(=O)N(/C=C/C)c2cccc3cccc1c23 | n | n | n | 30
O=S(=O)(c1ccccc1)N(CC(O)Cn1c2ccccc2c2ccccc21)c1ccccc1 (centres undefined) | n | n | n | n
CSc1ccccc1NC(=O)COc1ccc(S(=O)(=O)N2CCCC2)cc1 | n | n | n | n
COc1ccc(CNC(=O)c2cc(C3CC3)on2)cc1 | n | n | n | 33
COc1cccc(NC(=O)c2cc(CN3C(=O)c4ccccc4C3=O)ccc2OC)c1 | n | n | x | x
CCN(CC)c1ccc2cc(C(C)=O)c(=O)oc2c1 | n | n | n | n
COc1ccc(C(=O)Nc2ccc(NC(=O)c3cnccn3)cn2)cc1 | n | n | n | n
COc1ccc(NC(=O)N(Cc2cc3cc(OC)ccc3[nH]c2=O)CC2CCCO2)cc1 (centres undefined) | n | n | n | 36
O=C(CNC(=O)c1ccc(Cl)cc1Cl)NCCCn1ccnc1 | n | n | n | n

Screens: PubChem BioAssay, SRMLSC
